Experimental data taken from ChEMBL document CHEMBL4689842, “EUbOPEN Chemogenomics Library wave 1” (2021).
Several values for one entry are separate records, joined by “and”; a condition that tells them apart may be missing. Equal values may be shown once.

What was measured:
Assay type in all cases: toxicity, cell-based
Fibroblast [1] = assay: Multiplex assay against human fibroblast; conditions: 1 µM, compound concentration 1 uM
Outline: (§1)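 Values for tubulin, mitochondrial-mass and membrane-permeability phenotypes are per cents of cells with healthy nuclei. These cells were identified by CellPathfinder machine-learning gating of live cells that had been stained at seeding with Hoechst33342, BioTracker Green Microtubule Cytoskeleton Dye, MitoTracker Red and Annexin V Alexa Fluor 680 and imaged on a CQ1 microscope at 37°C and 5% CO2 after compound addition. The gating first set Hoechst high-intensity objects apart from normal cells, then split normal cells into healthy, pyknosed or fragmented nuclei, and pyknosed cells into mitotic or apoptotic.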

HEK-293T [2] = assay: Multiplex assay against HEK293T; conditions: human, 1 µM, compound concentration 1 uM; outline: as §1;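 on Population Tubulin-Different-Phenotype (%): share of the cells with healthy nuclei that show this phenotype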
U2OS [3] = assay: Multiplex assay against U2OS; conditions: human, 1 µM, compound concentration 1 uM; outline: as §1
HEK-293T [4] = assay: Incucyte cell viability with HEK293T; conditions: human, 10 µM, compound concentration 10 uM; further: filed as whole numbers so only -1 and 0 and 1 occur
Fibroblast [5] = assay: Incucyte cell viability with human fibroblast; conditions: 10 µM, compound concentration 10 uM; further: filed as whole numbers so only -1 and 0 and 1 occur
U2OS [6] = assay: Incucyte cell viability with U2OS; conditions: human, 10 µM, compound concentration 10 uM; further: filed as whole numbers so only -1 and 0 and 1 occur
[7] = 6 h, replicate number 1, timepoint 6 hours
[8] = 12 h, replicate number 1, timepoint 12 hours
[9] = 18 h, replicate number 1, timepoint 18 hours
[10] = 24 h, replicate number 1, timepoint 24 hours

Cn1cc(C2=C(c3cn(C4CCN(Cc5ccccn5)CC4)c4ccccc34)C(=O)NC2=O)c2ccccc21 [ENZASTAURIN]
Population Apoptotic (%) (Fibroblast [1]; 12 h, replicate 1): 79% and 42%
Population Fragmented Nuclei (%) (Fibroblast [1]; 12 h, replicate 1): 34% and 40%
Population Healthy Nuclei (%) (Fibroblast [1]; 12 h, replicate 1): 49% and 35%
Population Membrane Permeable-Phenotype (%) (Fibroblast [1]; 12 h, replicate 1): 8% and 7%
Population Mitotic Cells (%) (Fibroblast [1]; 12 h, replicate 1): 20% and 57%
Population Normal (%) (Fibroblast [1]; 12 h, replicate 1): 84% and 33%
Population Pyknosed Nuclei (%) (Fibroblast [1]; 12 h, replicate 1): 15% and 23%
Total Cell Count (Fibroblast [1]; 12 h, replicate 1): 220 and 479
Population Apoptotic (%) (Fibroblast [1]; 12 h, replicate 2): 66% and 55%
Population Fragmented Nuclei (%) (Fibroblast [1]; 12 h, replicate 2): 70% and 45%
Population Healthy Nuclei (%) (Fibroblast [1]; 12 h, replicate 2): 19% and 34%
Population Hoechst High Intensity Objects (%) (Fibroblast [1]; 12 h, replicate 2): 30% and 51%
Population Membrane Permeable-Phenotype (%) (Fibroblast [1]; 12 h, replicate 2): 16% and 0%
Population Mitochondria Different-Phenotype (%) (Fibroblast [1]; 12 h, replicate 2): 25% and 60%
Population Mitotic Cells (%) (Fibroblast [1]; 12 h, replicate 2): 33% and 44%
Population Normal (%) (Fibroblast [1]; 12 h, replicate 2): 69% and 48%
Population Pyknosed Nuclei (%) (Fibroblast [1]; 12 h, replicate 2): 9% and 20%
Total Cell Count (Fibroblast [1]; 12 h, replicate 2): 88 and 91
Population Apoptotic (%) (Fibroblast [1]; 24 h, replicate 1): 64% and 73%
Population Fragmented Nuclei (%) (Fibroblast [1]; 24 h, replicate 1): 47% and 27%
Population Healthy Nuclei (%) (Fibroblast [1]; 24 h, replicate 1): 23% and 58%
Population Membrane Permeable-Phenotype (%) (Fibroblast [1]; 24 h, replicate 1): 6% and 3%
Population Mitotic Cells (%) (Fibroblast [1]; 24 h, replicate 1): 35% and 26%
Population Normal (%) (Fibroblast [1]; 24 h, replicate 1): 28% and 83%
Population Pyknosed Nuclei (%) (Fibroblast [1]; 24 h, replicate 1): 28% and 13%
Total Cell Count (Fibroblast [1]; 24 h, replicate 1): 427 and 225
Population Apoptotic (%) (Fibroblast [1]; 24 h, replicate 2): 33% and 90%
Population Fragmented Nuclei (%) (Fibroblast [1]; 24 h, replicate 2): 67% and 50%
Population Healthy Nuclei (%) (Fibroblast [1]; 24 h, replicate 2): 26% and 19%
Population Hoechst High Intensity Objects (%) (Fibroblast [1]; 24 h, replicate 2): 34% and 50%
Population Membrane Permeable-Phenotype (%) (Fibroblast [1]; 24 h, replicate 2): 7% and 14%
Population Normal (%) (Fibroblast [1]; 24 h, replicate 2): 65% and 49%
Total Cell Count (Fibroblast [1]; 24 h, replicate 2): 75 and 73
Population Apoptotic (%) (HEK-293T [2]; 12 h, replicate 1): 23% and 42%
Population Fragmented Nuclei (%) (HEK-293T [2]; 12 h, replicate 1): 18% and 16%
Population Healthy Nuclei (%) (HEK-293T [2]; 12 h, replicate 1): 49% and 29%
Population Hoechst High Intensity Objects (%) (HEK-293T [2]; 12 h, replicate 1): 14% and 15%
Population Membrane Permeable-Phenotype (%) (HEK-293T [2]; 12 h, replicate 1): 13% and 12%
Population Mitotic Cells (%) (HEK-293T [2]; 12 h, replicate 1): 76% and 57%
Population Normal (%) (HEK-293T [2]; 12 h, replicate 1): 85% and 84%
Population Pyknosed Nuclei (%) (HEK-293T [2]; 12 h, replicate 1): 31% and 53%
Total Cell Count (HEK-293T [2]; 12 h, replicate 1): 539 and 569
Population Apoptotic (%) (HEK-293T [2]; 12 h, replicate 2): 28% and 14%
Population Fragmented Nuclei (%) (HEK-293T [2]; 12 h, replicate 2): 3% and 4%
Population Healthy Nuclei (%) (HEK-293T [2]; 12 h, replicate 2): 77% and 86%
Population Hoechst High Intensity Objects (%) (HEK-293T [2]; 12 h, replicate 2): 6% and 4%
Population Membrane Permeable-Phenotype (%) (HEK-293T [2]; 12 h, replicate 2): 2% and 6%
Population Mitochondria Different-Phenotype (%) (HEK-293T [2]; 12 h, replicate 2): 72% and 25%
Population Mitotic Cells (%) (HEK-293T [2]; 12 h, replicate 2): 71% and 85%
Population Normal (%) (HEK-293T [2]; 12 h, replicate 2): 93% and 95%
Population Pyknosed Nuclei (%) (HEK-293T [2]; 12 h, replicate 2): 19% and 9%
Population Tubulin-Different-Phenotype (%) (HEK-293T [2]; 12 h, replicate 2): 87% and 37%
Total Cell Count (HEK-293T [2]; 12 h, replicate 2): 1031 and 1115
Population Apoptotic (%) (HEK-293T [2]; 24 h, replicate 1): 49% and 19%
Population Fragmented Nuclei (%) (HEK-293T [2]; 24 h, replicate 1): 19% and 16%
Population Healthy Nuclei (%) (HEK-293T [2]; 24 h, replicate 1): 39% and 65%
Population Hoechst High Intensity Objects (%) (HEK-293T [2]; 24 h, replicate 1): 24% and 11%
Population Membrane Permeable-Phenotype (%) (HEK-293T [2]; 24 h, replicate 1): 11% and 6%
Population Mitotic Cells (%) (HEK-293T [2]; 24 h, replicate 1): 50% and 80%
Population Normal (%) (HEK-293T [2]; 24 h, replicate 1): 75% and 88%
Population Pyknosed Nuclei (%) (HEK-293T [2]; 24 h, replicate 1): 41% and 18%
Population Tubulin-Different-Phenotype (%) (HEK-293T [2]; 24 h, replicate 1): 76% and 32%
Total Cell Count (HEK-293T [2]; 24 h, replicate 1): 506 and 516
Population Fragmented Nuclei (%) (HEK-293T [2]; 24 h, replicate 2): 4% and 12%
Population Healthy Nuclei (%) (HEK-293T [2]; 24 h, replicate 2): 85% and 83%
Population Hoechst High Intensity Objects (%) (HEK-293T [2]; 24 h, replicate 2): 9% and 5%
Population Membrane Permeable-Phenotype (%) (HEK-293T [2]; 24 h, replicate 2): 3% and 4%
Population Mitotic Cells (%) (HEK-293T [2]; 24 h, replicate 2): 68% and 93%
Population Normal (%) (HEK-293T [2]; 24 h, replicate 2): 90% and 94%
Population Tubulin-Different-Phenotype (%) (HEK-293T [2]; 24 h, replicate 2): 77% and 27%
Total Cell Count (HEK-293T [2]; 24 h, replicate 2): 1011 and 1578
Population Apoptotic (%) (U2OS [3]; 12 h, replicate 1): 65% and 50%
Population Fragmented Nuclei (%) (U2OS [3]; 12 h, replicate 1): 20% and 9%
Population Healthy Nuclei (%) (U2OS [3]; 12 h, replicate 1): 30% and 78%
Population Hoechst High Intensity Objects (%) (U2OS [3]; 12 h, replicate 1): 4% and 5%
Population Membrane Permeable-Phenotype (%) (U2OS [3]; 12 h, replicate 1): 58%
Population Mitotic Cells (%) (U2OS [3]; 12 h, replicate 1): 34% and 50%
Population Normal (%) (U2OS [3]; 12 h, replicate 1): 95% and 94%
Population Tubulin-Different-Phenotype (%) (U2OS [3]; 12 h, replicate 1): 48%
Total Cell Count (U2OS [3]; 12 h, replicate 1): 159 and 95
Population Apoptotic (%) (U2OS [3]; 12 h, replicate 2): 76% and 37%
Population Fragmented Nuclei (%) (U2OS [3]; 12 h, replicate 2): 18% and 16%
Population Healthy Nuclei (%) (U2OS [3]; 12 h, replicate 2): 45% and 70%
Population Hoechst High Intensity Objects (%) (U2OS [3]; 12 h, replicate 2): 11% and 17%
Population Membrane Permeable-Phenotype (%) (U2OS [3]; 12 h, replicate 2): 63% and 33%
Population Mitotic Cells (%) (U2OS [3]; 12 h, replicate 2): 23% and 62%
Population Normal (%) (U2OS [3]; 12 h, replicate 2): 88% and 82%
Population Pyknosed Nuclei (%) (U2OS [3]; 12 h, replicate 2): 35% and 13%
Population Tubulin-Different-Phenotype (%) (U2OS [3]; 12 h, replicate 2): 100% and 34%
Total Cell Count (U2OS [3]; 12 h, replicate 2): 147 and 102
Population Apoptotic (%) (U2OS [3]; 24 h, replicate 1): 89% and 53%
Population Fragmented Nuclei (%) (U2OS [3]; 24 h, replicate 1): 15% and 5%
Population Normal (%) (U2OS [3]; 24 h, replicate 1): 83% and 96%
Total Cell Count (U2OS [3]; 24 h, replicate 1): 194 and 119
Population Apoptotic (%) (U2OS [3]; 24 h, replicate 2): 62%
Population Fragmented Nuclei (%) (U2OS [3]; 24 h, replicate 2): 14% and 8%
Population Hoechst High Intensity Objects (%) (U2OS [3]; 24 h, replicate 2): 14% and 10%
Population Membrane Permeable-Phenotype (%) (U2OS [3]; 24 h, replicate 2): 19%
Population Mitotic Cells (%) (U2OS [3]; 24 h, replicate 2): 37%
Population Normal (%) (U2OS [3]; 24 h, replicate 2): 85% and 89%
Population Tubulin-Different-Phenotype (%) (U2OS [3]; 24 h, replicate 2): 17%
Total Cell Count (U2OS [3]; 24 h, replicate 2): 149 and 124
Growth Rate (HEK-293T [4]; [7]): 0
Growth Rate (HEK-293T [4]; [8]): 0
Growth Rate (HEK-293T [4]; [9]): 0
Growth Rate (HEK-293T [4]; [10]): 0
Growth Rate (Fibroblast [5]; [7]): 0
Growth Rate (Fibroblast [5]; [8]): 0
Growth Rate (Fibroblast [5]; [9]): 0
Growth Rate (Fibroblast [5]; [10]): 0
Growth Rate (U2OS [6]; 0 h, replicate number 1, timepoint 0 hours): 0
Growth Rate (U2OS [6]; [7]): 0
Growth Rate (U2OS [6]; [8]): 0
Growth Rate (U2OS [6]; [9]): 0
Growth Rate (U2OS [6]; [10]): 0
